Bioassay records from PubChem BioAssay.
Sampled rows, rich in hits. Any-hit rate of the full collection: about 3.5%.
RGS4 act – RGS4 potentiators or activators, primary screen, cell-based, HEK293 M3R inducible RGS4, calcium flux. carbachol calcium flux Fluo4; stronger effect = lower value. B-score at 10 µM. actives 0.92% (n = 310,000);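 active = B-score of the integrated calcium signal more than 4 SD below the library mean, with starting fluorescence not abnormally high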;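 also: negative B-score means reduced calcium response which marks RGS4 activation or potentiation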
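test system = M3R-expressing HEK293 line, RGS4 induced by doxycycline | probe or stimulus = carbachol at ECmax as muscarinic agonist stimulus | timing = dye loading 30 min 37 °C, buffer rest 30 min RT | signal = calcium dye Fluo4 fluorescence | evaluation = B score from integrated fluorescence ratio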
MrgX1 agonist – agonists of human MrgX1 receptor, primary screen, HEK293 cells, Fluo-4 calcium flux; Mas-related G-protein coupled receptor member X1 (Homo sapiens), Q96LB2; Fluo-4 calcium fluorescence, agonist mode; stronger effect = higher value; B-score at 10 µM; actives 0.44% (n = 310,000); AID 588627, 2011;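 active = calcium response B-score plate-corrected fluorescence ratio at least 3 library SD, with starting fluorescence B-score inside 5 SD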
Target sequence (Q96LB2 whole entry, looked up): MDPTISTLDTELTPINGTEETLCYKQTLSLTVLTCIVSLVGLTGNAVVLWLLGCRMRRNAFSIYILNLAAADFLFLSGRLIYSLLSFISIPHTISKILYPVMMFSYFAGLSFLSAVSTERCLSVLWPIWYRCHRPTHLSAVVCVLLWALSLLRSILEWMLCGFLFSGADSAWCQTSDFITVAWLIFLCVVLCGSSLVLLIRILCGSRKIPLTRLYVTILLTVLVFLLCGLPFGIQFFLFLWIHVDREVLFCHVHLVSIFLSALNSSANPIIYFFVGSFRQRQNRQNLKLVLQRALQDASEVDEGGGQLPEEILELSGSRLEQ
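Material: HEK293 cells stably expressing human MrgX1 receptor | Quantity: 15,000 cells per well | Times: Cells plated overnight, dye loaded 0.5 h 37 °C, 0.5 h room temperature | Measured by: Kinetic Fluo-4 NW fluorescence of intracellular calcium | Control set: Positive and negative controls per plate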
MrgX1 allo act – positive allosteric modulators of MrgX1, primary screen, HEK293 cells, Fluo-4 calcium flux. Mas-related G-protein coupled receptor member X1 (Homo sapiens), Q96LB2. FDSS; stronger effect = higher value. B-score at 10 µM. actives 0.63% (n = 310,000);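 active = plate-corrected calcium response at least 3 library SD above typical, normal starting fluorescence, not activating the receptor alone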;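 also: compound read alongside a low EC10 to EC30 dose of BAM8-22 agonist; peak minus trough fluorescence over baseline measured at the second addition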
MrgX1 antagonist – antagonists of human MrgX1 receptor, primary screen, HEK293 cells, Fluo-4 calcium flux. BAM8-22 antagonism; stronger effect = lower value. B-score at 10 µM. actives 1.3% (n = 310,000). AID 588676, 2011;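 active = calcium-response B-score plate-corrected more than 3 library SD below zero, starting fluorescence within 5 deviations, no agonist response on first addition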;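 also: peak minus trough fluorescence over baseline after final BAM8-22 challenge near maximal dose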
RGS4 block – RGS4 inhibitors, primary screen, cell-based, HEK293 M3R inducible RGS4, calcium flux; Regulator of G-protein signaling 4 (Homo sapiens), P49798; Fluo-4 calcium flux; stronger effect = higher value; triggered by carbachol at its EC20; B-score at 10 µM; actives 0.45% (n = 310,000); AID 463165, 2010;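 active = B-score, a plate-corrected calcium signal, over three deviations above library mean, with baseline fluorescence within five deviations of library mean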;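 also: RGS4 expression induced by doxycycline in cells with stable M3 receptor; B-score is computed from the integrated fluorescence ratio over baseline after carbachol; higher B-score means a larger calcium signal and so more RGS4 inhibition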
Target sequence (P49798 whole entry, looked up): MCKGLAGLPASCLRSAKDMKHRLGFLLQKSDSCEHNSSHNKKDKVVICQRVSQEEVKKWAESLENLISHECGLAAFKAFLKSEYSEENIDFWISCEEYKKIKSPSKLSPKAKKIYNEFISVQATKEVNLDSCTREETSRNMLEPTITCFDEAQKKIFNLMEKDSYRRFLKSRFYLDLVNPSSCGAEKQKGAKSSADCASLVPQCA
* marks the source's active call; other numbers are inactive results; i = inactive; · = not tested or not shown.

SMILES | RGS4 act | MrgX1 agonist | MrgX1 allo act | MrgX1 antagonist | RGS4 block
Cc1cc(Oc2ccc(C(F)(F)F)cc2[N+](=O)[O-])c2c3c(c(=O)oc2c1)CCCC3 | -7.42* | i | i | i | i
CN(C)C=C1C(=O)N(C2CCCCC2)C(=O)N(C2CCCCC2)C1=O | i | 52* | i | i | i
OC(Cn1c2ccccc2c2ccccc21)C[n+]1cccc2ccccc21 (centres undefined) | -7.93* | i | i | i | i
O=C1NC(=O)N(CC2CCCO2)C(=O)/C1=C/c1cccs1 (centres undefined) | i | i | i | i | i
O=c1[nH]c(=O)n(-c2ccc(F)cc2)c(O)c1/C=C1\C=Nc2ccccc21 | i | i | i | i | i
Cc1[nH]c2ccc(OC(F)(F)F)cc2c1CCNCc1cccc([N+](=O)[O-])c1 | i | i | i | i | i
O=c1cccc2n1C[C@@H]1C[C@@H]2CN(CC(O)c2ccc([N+](=O)[O-])cc2)C1 (some centres undefined) | i | i | i | i | i
CC1=Nc2ccccc2/C1=C/c1c(O)n(C)c(=O)[nH]c1=O | i | i | 8.06* | i | i
CC1=C(/C=C/c2ccccc2)CCN(C)C1 | i | i | i | i | i
Cc1ccc(C)c(OCc2cc(C(=O)N3C[C@H]4C[C@@H](C3)c3cccc(=O)n3C4)no2)c1 | i | i | i | i | i
O=C1NC(=S)N(c2ccc(F)cc2)C(=O)/C1=C/c1ccccc1O | i | i | i | i | i
C/C=C1/CN2C3CC1C(CO)(C(=O)OC)C2Cc1c3n(C)c2ccccc12 (centres undefined) | i | i | i | i | i
CCOc1ccccc1N=C1SCCCN1C | i | i | i | i | i
CCN(CC)c1ccc(/C=C2/C(=O)NC(=O)N(CC3CCCO3)C2=O)cc1 (centres undefined) | i | i | i | -4.55* | i
CCCCS(=O)(=O)N1CCN(C(=N)N[N+](=O)[O-])CC1 | i | i | i | i | i
Cc1cccc(N2C(=O)NC(=O)/C(=C\c3ccc4c(c3)CCCN4Cc3ccccc3)C2=O)c1 | i | i | 11.9* | i | i
CC(=O)O[C@H]1CC[C@@]2(C)[C@H](C1)C(=O)C[C@H]1[C@@H]3CC[C@@H]4[C@@H](CN5C[C@@H](C)CC[C@H]5[C@@]4(C)O)[C@@H]3C[C@@H]12 | -7.04* | i | i | i | i
Cc1cc(O)c2c(C)c(CC(=O)N3C[C@H]4C[C@@H](C3)c3cccc(=O)n3C4)c(=O)oc2c1 | i | i | i | -5.22* | i
Cc1ccsc1C(=O)C1CCCN(Cc2c(C)nn(C(C)C)c2C)C1 (centres undefined) | i | i | i | i | i
O=c1[nH]c(=O)n(C2CCCCC2)c(O)c1/C=C/C=Nc1ccccc1 | i | i | i | -5.05* | i
CCN(CC)CCCOC(=O)C(OC(C)C)(c1ccccc1)c1ccccc1 | -10.6* | i | i | i | i
CN(C)C(=O)Oc1ccc2oc(=O)cc(-c3cc4ccccc4o3)c2c1 | i | i | i | i | i
O=[N+]([O-])c1cc(F)c(N2CCCCCC2)cc1N1CCNCC1 | i | i | i | -5.18* | i
O=[N+]([O-])c1ccc(N2CCNCC2)cc1N1CCCCCC1 | i | i | 11.4* | i | i
COc1ccc(CC(C)NCCC(c2ccccc2)c2ccccc2)cc1 (centres undefined) | -7.43* | i | i | i | i
SMILES | RGS4 act | MrgX1 agonist | MrgX1 allo act | MrgX1 antagonist | RGS4 block
CN1CCN(c2ccc([N+](=O)[O-])c(N3CCCCC3)c2)CC1 | i | i | i | i | i
O=C(O)Cn1cc(C(=O)c2ccccc2F)c2ccccc21 | i | i | i | i | i
CCOC(=O)c1ccc(-[n+]2c(-c3ccccc3)cc(-c3ccccc3)cc2-c2ccccc2)cc1 | i | 27.7* | i | i | i
Cc1cc(-c2ccccc2)cc(-c2ccccc2)[n+]1CCc1ccccc1 | -8.18* | i | i | -4.63* | i
CCOc1cc2c(cc1OCC)-n1cccc1C(c1ccc(C)cc1C)NC2 (centres undefined) | i | i | i | i | i
CCOc1cccc(=NC2CCCCC2)c2c(C)n(C)c(C)c12 | i | i | i | -5.99* | i
Cc1cc(/C=C2/C(=O)NC(=O)N(Cc3ccco3)C2=O)c(C)n1-c1ccccc1O | i | i | 9.65* | i | i
C=CCn1c(C)c(C=C2C(=O)NC(=O)NC2=O)c2ccccc21 | i | 39.2* | i | i | i
O=C1NC(=O)C2(C(=O)N1)C(c1ccc(F)cc1)NC(=S)NC2c1ccc(F)cc1 (centres undefined) | i | i | i | i | i
NNC(=O)c1nc[nH]c1C(=O)Nc1ccc(Cl)cc1C(=O)c1ccccc1 | i | i | i | i | i
CCCCc1nc(N2CCNCC2)c(C#N)c2c1CSC(C)(C)C2 | i | i | i | i | i
CC(C)[C@H]1C(=O)O[C@@H]2CCN3CC=C(COC(=O)[C@](C)(O)[C@]1(C)O)[C@H]23 | i | i | i | i | i
Cc1cccc(-n2c(C)nc3ccc(Cl)cc3c2=O)c1 | i | i | i | i | i
CCOC(=O)C1C(=O)NC23CCCC2C1c1ccccc1O3 (centres undefined) | i | i | i | i | i
CCOC(=O)c1c(-n2c(C)cc(/C=C3/C(=O)NC(=O)N(CC)C3=O)c2C)sc2c1CCCC2 | i | i | i | i | i
Cc1c(-c2cccc(Cl)c2)nc2ccccc2c1C(=O)N1CCC2(CC1)OCCO2 | i | i | i | i | i
CCCC[N+]12CCC(CC1)C(=C(c1ccccc1)c1ccccc1)C2 | -8.59* | i | i | i | i
CCOP(=O)(C#Cc1ccccc1)C(O)c1ccc(Br)cc1 (centres undefined) | i | i | 16.8* | i | i
C[C@H]1CC[C@@H]2N(C1)C[C@H]1[C@@H]3C[C@H]4[C@@H](CC(=O)[C@H]5C[C@@H](O)CC[C@@]54C)[C@@H]3CC[C@H]1[C@]2(C)O | i | i | i | i | i
CCCNS(=O)(=O)c1ccc(OCC(=O)N2CCN(Cc3ccc4c(c3)OCO4)CC2)c(C)c1 | i | i | i | i | i
